Results: ChEMBL document CHEMBL4118140, “Synthesis and in vitro evaluation of homoisoflavonoids as potent inhibitors of nitric oxide production in RAW-264.7 cells” (Bioorg Med Chem Lett, 2018)
Activity calls are given as the source filed them. The rule behind the calls is not given here.

Assays:
RAW264.7 [1] = experiment: Antiinflammatory activity in mouse RAW264.7 cells assessed as reduction in LPS-induced NO production at 1 uM after 18 hrs by Griess assay relative to control; assay type: functional; details: RAW264.7, 18 h
Method in brief: (§1)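 RAW 264.7 macrophages were stimulated with LPS together with test compound at 0.1, 1, 10, 25, 50 and 100 (six levels), with L-NMMA as the reference inhibitor. NO production was measured and expressed as % of the LPS-only control, with inhibition = 100 − that value. Results are mean ± SEM, n = 3, and IC50 came from the concentration series.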

RAW264.7 [2] = experiment: Antiinflammatory activity in mouse RAW264.7 cells assessed as reduction in LPS-induced NO production at 10 uM after 18 hrs by Griess assay relative to control; assay type: functional; details: RAW264.7, 18 h; method in brief: as §1
RAW264.7 [3] = experiment: Antiinflammatory activity in mouse RAW264.7 cells assessed as reduction in LPS-induced NO production after 18 hrs by Griess assay; assay type: functional, cell-based; details: RAW264.7, 18 h; method in brief: as §1
[4] = Cytotoxicity against mouse RAW264.7 cells assessed as cell viability at 1 uM after 24 hrs by CellTiter96 AQueous one solution cell proliferation assay (reference value: 100 +/- 2.4%); assay type: cell-based; details: read-out: Activity
[5] = Cytotoxicity against mouse RAW264.7 cells assessed as cell viability at 10 uM after 24 hrs by CellTiter96 AQueous one solution cell proliferation assay (reference value: 100 +/- 2.4%); assay type: cell-based; details: read-out: Activity
[6] = Cytotoxicity against mouse RAW264.7 cells assessed as cell viability at 50 uM after 24 hrs by CellTiter96 AQueous one solution cell proliferation assay (reference value: 100 +/- 2.4%); assay type: cell-based; details: read-out: Activity
[7] = Cytotoxicity against mouse RAW264.7 cells assessed as cell viability at 100 uM after 24 hrs by CellTiter96 AQueous one solution cell proliferation assay (reference value: 100 +/- 2.4%); assay type: cell-based; details: read-out: Activity
RAW264.7 [8] = experiment: Inhibition of iNOS expression in LPS-stimulated mouse RAW264.7 cells at 10 uM after 18 hrs by Western blot method; assay type: functional, cell-based
RAW264.7 [9] = experiment: Effect on beta-actin expression in LPS-stimulated mouse RAW264.7 cells at 10 uM after 18 hrs by Western blot method; assay type: cell-based; details: raw264.7, 18 h

Structure (SMILES)	inhibition at 1 µM (RAW264.7 [1])	inhibition at 10 µM (RAW264.7 [2])	IC50 (RAW264.7 [3])	viability at 24 h, 1 µM [4]	viability at 24 h, 10 µM [5]	viability at 24 h, 50 µM [6]	viability at 24 h, 100 µM [7]	iNOS expression inhibition (active/inactive) (RAW264.7 [8])	Activity (RAW264.7 [9])
CNC(=N)NCCC[C@H](N)C(=O)O [TILARGININE]	-12.5%	14.2%	16.1 µM	–	–	–	–	–	–
COc1cc(O)c2c(c1)OCC(Cc1ccccc1O)C2=O (centres undefined)	2.8%	38%	12.4 µM	97.7%	81.1%	34.2%	12.5%	–	–
COc1cc(OC)c2c(c1)OC/C(=C\c1ccccc1O)C2=O	38.5%	97.2%	1.26 µM	108%	114%	13.3%	11.7%	Active	Non-Toxic
COc1cc2c(c(OC)c1OC)C(=O)C(Cc1ccccc1O)CO2 (racemic)	-24.6%	15.9%	13.4 µM	89.6%	87.2%	58.7%	44%	–	–
COc1cc2c(c(OC)c1OC)C(=O)/C(=C/c1ccccc1O)CO2	16.2%	83%	2.91 µM	94.6%	93.4%	11.8%	10.9%	Active	Non-Toxic
COc1ccc2c(c1)OCC(Cc1ccccc1O)C2=O (centres undefined)	9.2%	19.7%	14.2 µM	152%	118%	49.4%	31.5%	–	–
COc1ccc2c(c1)OC/C(=C\c1ccccc1O)C2=O	28.4%	91.4%	1.75 µM	102%	97.7%	11%	11.1%	Active	Non-Toxic
COc1cc2c(c(O)c1OC)C(=O)C(Cc1ccccc1O)CO2 (racemic)	-11.8%	34.1%	12.2 µM	97.6%	96.7%	41.1%	15.5%	–	–
COc1cc(O)c2c(c1)OC/C(=C\c1ccccc1O)C2=O	21.1%	92.5%	2.09 µM	94%	97%	10.7%	11%	Active	Non-Toxic
COc1cc(OC)c2c(c1)OCC(Cc1ccccc1O)C2=O (racemic)	-2.8%	20.5%	14.2 µM	98.6%	165%	55.2%	41.3%	–	–
